From ChEMBL document CHEMBL1141595, “1-(2-Phenoxyphenyl)methanamines: SAR for dual serotonin/noradrenaline reuptake inhibition, metabolic stability and hERG affinity” (Bioorg Med Chem Lett, 2008)

What was measured:
[1] = molecular target: Sodium-dependent serotonin transporter (Homo sapiens, UniProt P31645); experiment: Inhibition of [3H]5HT uptake at human 5HT transporter expressed in HEK293 cells; type: cell-based
In short: (§1)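 HEK293 cells each expressing one human amine transporter, 7500 cells/well, preincubated 5 min at 25 °C with compound or DMSO vehicle. Uptake was started with tritiated substrate: 5-HT 50 nM (5 min), NA 200 nM (15 min), DA 200 nM (5 min), shaken at 25 °C. Stopped by ice-cold wash and filtration, then scintillation counting.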

[2] = molecular target: Sodium-dependent noradrenaline transporter (Homo sapiens, UniProt P23975); experiment: Inhibition of [3H]NA uptake at human NA transporter expressed in HEK293 cells; type: cell-based; in short: as §1
Sodium-dependent noradrenaline transporter, sequence (P23975 whole entry): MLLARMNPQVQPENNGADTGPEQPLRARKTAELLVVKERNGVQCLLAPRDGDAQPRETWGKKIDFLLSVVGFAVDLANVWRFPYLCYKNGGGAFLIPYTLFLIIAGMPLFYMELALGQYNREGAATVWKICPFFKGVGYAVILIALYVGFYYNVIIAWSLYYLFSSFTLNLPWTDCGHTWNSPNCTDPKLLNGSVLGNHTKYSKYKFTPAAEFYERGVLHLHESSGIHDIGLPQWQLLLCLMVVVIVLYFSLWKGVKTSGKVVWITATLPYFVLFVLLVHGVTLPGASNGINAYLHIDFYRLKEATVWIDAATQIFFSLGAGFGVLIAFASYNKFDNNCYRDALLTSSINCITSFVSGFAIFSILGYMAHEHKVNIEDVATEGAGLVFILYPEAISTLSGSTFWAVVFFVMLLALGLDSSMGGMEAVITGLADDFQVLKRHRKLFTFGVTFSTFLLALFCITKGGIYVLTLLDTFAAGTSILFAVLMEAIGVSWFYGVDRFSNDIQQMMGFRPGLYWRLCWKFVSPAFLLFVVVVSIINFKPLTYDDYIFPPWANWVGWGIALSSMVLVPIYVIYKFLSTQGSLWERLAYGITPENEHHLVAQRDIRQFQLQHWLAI

[3] = molecular target: Sodium-dependent dopamine transporter (Homo sapiens, UniProt Q01959); experiment: Inhibition of [3H]dopamine uptake at human dopamine transporter expressed in HEK293 cells; type: cell-based; in short: as §1
Sodium-dependent dopamine transporter, sequence (Q01959 whole entry): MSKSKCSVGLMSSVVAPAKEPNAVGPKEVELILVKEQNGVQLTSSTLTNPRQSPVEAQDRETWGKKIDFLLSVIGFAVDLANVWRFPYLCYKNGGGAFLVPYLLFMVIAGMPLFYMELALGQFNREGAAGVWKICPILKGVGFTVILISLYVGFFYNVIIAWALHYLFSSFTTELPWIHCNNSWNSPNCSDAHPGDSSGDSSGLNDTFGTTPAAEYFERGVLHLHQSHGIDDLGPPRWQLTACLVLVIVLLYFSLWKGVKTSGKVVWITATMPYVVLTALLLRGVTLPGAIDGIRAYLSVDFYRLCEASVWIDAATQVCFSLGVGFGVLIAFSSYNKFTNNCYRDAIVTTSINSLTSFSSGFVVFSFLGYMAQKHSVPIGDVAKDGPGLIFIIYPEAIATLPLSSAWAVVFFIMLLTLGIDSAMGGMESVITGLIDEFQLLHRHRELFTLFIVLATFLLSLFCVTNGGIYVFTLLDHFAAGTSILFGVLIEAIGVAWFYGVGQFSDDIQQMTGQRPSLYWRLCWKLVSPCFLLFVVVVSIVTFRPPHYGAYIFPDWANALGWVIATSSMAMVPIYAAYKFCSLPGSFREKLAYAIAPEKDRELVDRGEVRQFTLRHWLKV

[4] = Metabolic stability assessed as intrinsic clearance in human liver microsomes; type: ADME, Microsome
[5] = molecular target: Voltage-gated inwardly rectifying potassium channel KCNH2 (Homo sapiens, UniProt Q12809); experiment: Binding affinity to human ERG
Voltage-gated inwardly rectifying potassium channel KCNH2, sequence (Q12809 whole entry): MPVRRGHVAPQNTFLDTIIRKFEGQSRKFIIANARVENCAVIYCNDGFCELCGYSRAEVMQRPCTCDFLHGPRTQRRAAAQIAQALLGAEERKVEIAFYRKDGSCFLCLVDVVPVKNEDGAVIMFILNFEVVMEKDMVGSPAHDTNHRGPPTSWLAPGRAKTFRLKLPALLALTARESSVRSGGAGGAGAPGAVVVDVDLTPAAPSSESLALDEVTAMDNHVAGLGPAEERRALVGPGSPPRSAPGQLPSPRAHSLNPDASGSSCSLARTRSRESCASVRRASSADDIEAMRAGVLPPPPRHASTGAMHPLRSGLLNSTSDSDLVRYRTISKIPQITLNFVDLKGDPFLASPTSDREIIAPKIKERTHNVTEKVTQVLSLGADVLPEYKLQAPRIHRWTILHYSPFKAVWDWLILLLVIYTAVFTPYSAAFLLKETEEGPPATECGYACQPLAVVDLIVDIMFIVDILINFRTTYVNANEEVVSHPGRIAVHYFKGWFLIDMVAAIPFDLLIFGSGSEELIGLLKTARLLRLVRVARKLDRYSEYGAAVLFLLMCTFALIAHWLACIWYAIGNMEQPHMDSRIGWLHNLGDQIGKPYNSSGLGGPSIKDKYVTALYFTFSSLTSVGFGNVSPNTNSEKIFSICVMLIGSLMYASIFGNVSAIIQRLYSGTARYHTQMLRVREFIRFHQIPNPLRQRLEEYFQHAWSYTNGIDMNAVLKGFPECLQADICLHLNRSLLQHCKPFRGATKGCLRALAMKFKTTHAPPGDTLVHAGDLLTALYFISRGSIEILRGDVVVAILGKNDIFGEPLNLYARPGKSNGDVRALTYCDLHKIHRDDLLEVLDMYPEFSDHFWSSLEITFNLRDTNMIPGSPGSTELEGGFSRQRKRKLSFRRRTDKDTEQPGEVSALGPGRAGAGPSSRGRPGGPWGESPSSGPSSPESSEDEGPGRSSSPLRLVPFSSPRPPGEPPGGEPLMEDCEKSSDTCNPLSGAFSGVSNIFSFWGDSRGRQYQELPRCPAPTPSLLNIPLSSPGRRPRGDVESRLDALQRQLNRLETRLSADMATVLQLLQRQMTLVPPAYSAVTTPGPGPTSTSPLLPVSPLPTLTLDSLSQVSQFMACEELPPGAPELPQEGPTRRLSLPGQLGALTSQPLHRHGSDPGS

[6] = Membrane permeability by PAMPA assay; type: ADME

Sodium-dependent serotonin transporter, sequence (P31645 whole entry): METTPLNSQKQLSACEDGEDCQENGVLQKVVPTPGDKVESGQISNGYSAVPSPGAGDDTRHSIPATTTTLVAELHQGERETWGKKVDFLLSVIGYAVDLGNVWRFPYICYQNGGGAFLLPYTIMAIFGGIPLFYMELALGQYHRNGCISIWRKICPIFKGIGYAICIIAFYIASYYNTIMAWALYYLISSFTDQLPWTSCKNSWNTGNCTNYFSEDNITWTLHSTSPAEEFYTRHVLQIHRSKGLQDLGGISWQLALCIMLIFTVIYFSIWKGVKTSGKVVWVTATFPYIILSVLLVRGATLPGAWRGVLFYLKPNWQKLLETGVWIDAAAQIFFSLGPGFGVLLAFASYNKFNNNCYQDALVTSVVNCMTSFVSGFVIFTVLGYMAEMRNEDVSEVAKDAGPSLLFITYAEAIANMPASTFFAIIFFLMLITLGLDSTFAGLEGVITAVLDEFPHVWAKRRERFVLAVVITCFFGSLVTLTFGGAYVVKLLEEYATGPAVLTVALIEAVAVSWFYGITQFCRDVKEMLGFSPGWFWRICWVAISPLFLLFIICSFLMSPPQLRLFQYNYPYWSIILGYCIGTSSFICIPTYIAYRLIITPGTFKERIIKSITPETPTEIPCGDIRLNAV

| SMILES | IC50 [1] [nM] | IC50 [2] [nM] | IC50 [3] [nM] | microsomal CLint [4] [µL/min/mg] | Ki [5] [nM] | Papp [6] [×10⁻⁶ cm/s] |
| --- | --- | --- | --- | --- | --- | --- |
| CNCc1cc(N2CCCS2(=O)=O)ccc1Oc1ccc(Cl)cc1C | 10 | 11 | 47 | 11 | 1590 | 2.7 |
| CNCc1ccccc1Oc1ccc(Cl)cc1OC | 13 | 78 | 19600 | 9 | 4380 |  |
| CN(C)Cc1ccccc1Oc1ccccc1 | 660 | 70 |  |  |  |  |
| CNCc1cc(NS(C)(=O)=O)ccc1Oc1ccc(Cl)cc1C | 16 | 25 | 320 | 8 | 7250 | 2.2 |
| CNCc1cc(C(N)=O)ccc1Oc1ccc(Cl)cc1C | 7 | 46 | 2820 | 8 |  |  |
| CNCc1cc(C(N)=O)ccc1Oc1ccc(Cl)cc1Cl | 37 | 84 | 1210 | 8 |  | 10 |
| CNCc1cc(N2CCCS2(=O)=O)ccc1Oc1ccc(Cl)cc1Cl | 12 | 17 | 138 | 12 |  |  |
| CNCc1ccccc1Oc1ccc(F)cc1Cl |  | 300 | 6510 |  |  |  |
| CNCc1cc(C(N)=O)ccc1Oc1ccc(Cl)cc1OC | 12 | 62 | 21000 | 8 | > 7500 | 11 |
| CNCc1ccccc1Oc1ccc(OC)cc1Cl | 22 | 157 | 5950 |  |  |  |
| CNCc1cc(C(=O)NC)ccc1Oc1ccc(Cl)cc1Cl | 13 | 38 | 800 | 9 | 1760 |  |
| CN(C)Cc1ccccc1Oc1ccc(Cl)cc1F | 6 | 21 | 421 |  |  |  |
| CN(C)Cc1ccccc1Oc1ccc(Cl)cc1 | 18 | 256 | 124 |  |  |  |
| CN(C)Cc1ccccc1Oc1ccc(F)cc1Cl | 32 | 46 | 2130 | 219 |  |  |
| Cc1cccc(CN(C2CCOCC2)[C@H]2CCNC2)c1C |  |  |  | < 7 |  |  |
| CNCc1ccccc1Oc1ccc(Cl)cc1Cl | 56 | 42 | 506 |  |  |  |
| CNCc1cc(C(=O)N(C)C)ccc1Oc1ccc(Cl)cc1OC | 8 | 32 | > 40000 | 15 |  | 15 |
| CNCc1cc(C(=O)N(C)C)ccc1Oc1ccc(Cl)cc1C | 17 | 17 | 172 | 9 | 3750 | 19 |
| CNCc1cc(C(=O)NC)ccc1Oc1ccc(Cl)cc1OC | 13 | 78 | 15700 | 8 | > 7500 | 14 |
| CNCc1cc(C(=O)N(C)C)ccc1Oc1ccc(Cl)cc1Cl | 11 | 33 | 275 | 13 |  | 14 |
| CN(C)Cc1ccccc1Oc1cccc(Cl)c1 | 238 | 82 | 194 |  |  |  |
| CNCc1ccccc1Oc1ccc(Cl)cc1F | 73 | 429 |  | 22 | 5930 |  |
| CN(C)Cc1ccccc1Oc1ccccc1Cl | 282 | 15 | 2730 | 186 |  |  |
| CNCc1ccccc1Oc1ccc(Cl)cc1C | 18 | 22 | 421 | 20 |  |  |
| CN(C)Cc1ccccc1Oc1ccc(Cl)cc1Cl | 4 | 11 | 195 | 223 |  |  |
| CNCc1cc(C#N)ccc1Oc1ccc(Cl)cc1OC | 5 | > 400 | > 40000 |  |  |  |
| CNCc1cc(C(=O)NC)ccc1Oc1ccc(Cl)cc1C | 14 | 26 | 387 | 9 |  |  |
| CNCc1cc(C#N)ccc1Oc1ccc(Cl)cc1Cl | 28 | > 400 | 3010 |  | 2210 |  |
| COc1cc(Cl)ccc1Oc1ccccc1CN(C)C | 6 | 14 | 3780 | 45 | > 7500 |  |
